Converted amounts (≈) assume the structure as drawn.
Legend:
Candida albicans [1] = test: Antifungal activity against fluconazole-resistant Candida albicans 103 after 2 to 7 days by broth microdilution method; format: functional
In short: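 Broth microdilution per NCCLS. Compounds dissolved in DMSO, serially diluted in growth medium, then inoculum suspension added to give final concentrations of 128 to 0.25 µg/mL (twofold steps). Plates incubated at 32°C. MIC read by visual observation after 2-7 d. Fluconazole served as reference drug.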

Candida tropicalis = test: Antifungal activity against Candida tropicalis cgmcc 2.3739 after 2 to 7 days by broth microdilution method; format: functional
In short: (§1)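 Broth microdilution in 96-well plates per NCCLS. Compounds and fluconazole reference dissolved in DMSO, serially diluted in growth medium, then inoculum suspension added, final concentrations 128 to 0.25 µg/mL (twofold series). Incubated at 32°C. MIC read visually after 2-7 d.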

Aspergillus fumigatus = test: Antifungal activity against Aspergillus fumigatus cgmcc 3.7795 after 2 to 7 days by broth microdilution method; format: functional; in short: as §1
Candida albicans [2] = test: Antifungal activity against fluconazole-sensitive Candida albicans ATCC SC5314 after 2 to 7 days by broth microdilution method; format: functional; in short: as §1
Cryptococcus neoformans = test: Antifungal activity against Cryptococcus neoformans cgmcc 2.3161 after 2 to 7 days by broth microdilution method; format: functional; in short: as §1
Candida albicans [3] = test: Antifungal activity against Candida albicans cpcc 400616 after 2 to 7 days by broth microdilution method; format: functional; in short: as §1
HT-29 = test: Cytotoxicity against human HT-29 cells by MTT assay; format: cell-based
HepG2 = test: Cytotoxicity against human HepG2 cells by MTT assay; format: cell-based
H9c2 = test: Cytotoxicity against rat H9c2 cells by MTT assay; format: cell-based
A549 = test: Cytotoxicity against human A549 cells by MTT assay; format: cell-based

Compound | MIC (Candida albicans [1]) [µg/mL] | MIC (Candida tropicalis) [µg/mL] | MIC (Aspergillus fumigatus) [µg/mL] | MIC (Candida albicans [2]) [µg/mL] | MIC (Cryptococcus neoformans) [µg/mL] | MIC (Candida albicans [3]) [µg/mL] | IC50 (HT-29) [µg/mL] | IC50 (HepG2) [µg/mL] | IC50 (H9c2) [µg/mL] | IC50 (A549) [µg/mL]
O=C1CCSc2ccc(Cl)cc21 | 16 (≈ 80.5 µM) | 8 (≈ 40.3 µM) | > 128 | 4 (≈ 20.1 µM) | 32 (≈ 161 µM) | 16 (≈ 80.5 µM) | – | – | – | –
Fc1ccc2c(c1)C(Cl)=C(Cn1cncn1)CS2 | 32 (≈ 114 µM) | 8 (≈ 28.4 µM) | > 128 | 4 (≈ 14.2 µM) | 64 (≈ 227 µM) | 16 (≈ 56.8 µM) | – | – | – | –
CC(C)N(CC1=C(Cl)c2cc(Br)ccc2SC1)C(C)C | 0.5 (≈ 1.33 µM) | > 128 | > 128 | 0.5 (≈ 1.33 µM) | 0.25 (≈ 0.667 µM) | 0.5 (≈ 1.33 µM) | > 100 | > 100 | > 100 | 36 (≈ 96.2 µM)
ClC1=C(CN2CCCC2)CSc2ccc(Br)cc21 | 64 (≈ 186 µM) | 128 (≈ 371 µM) | > 128 | 8 (≈ 23.2 µM) | 8 (≈ 23.2 µM) | 16 (≈ 46.4 µM) | – | – | – | –
COc1cccc2c1C(=O)c1c(O)c3c(c(O)c1C2=O)C[C@@](O)(C(=O)CO)C[C@@H]3O[C@H]1C[C@H](N)[C@H](O)[C@H](C)O1 | – | – | – | – | – | – | 1.44 (≈ 2.65 µM) | 2.9 (≈ 5.34 µM) | 0.29 (≈ 0.534 µM) | 1.77 (≈ 3.26 µM)
CCN(CC)CC1=C(Cl)c2cc(Cl)ccc2SC1 | 8 (≈ 26.5 µM) | 2 (≈ 6.62 µM) | > 128 | 0.5 (≈ 1.65 µM) | 1 (≈ 3.31 µM) | 4 (≈ 13.2 µM) | > 100 | > 100 | > 100 | > 100
ClC1=C(Cn2ccnc2)CSc2ccc(Cl)cc21 | 64 (≈ 215 µM) | 64 (≈ 215 µM) | 64 (≈ 215 µM) | 16 (≈ 53.8 µM) | 8 (≈ 26.9 µM) | 32 (≈ 108 µM) | – | – | – | –
CCN(CC)CC1=C(Cl)c2cc(Br)ccc2SC1 | 64 (≈ 185 µM) | 64 (≈ 185 µM) | > 128 | 8 (≈ 23.1 µM) | 4 (≈ 11.5 µM) | 16 (≈ 46.1 µM) | – | – | – | –
CN1CCN(CC2=C(Cl)c3cc(F)ccc3SC2)CC1 | 16 (≈ 51.1 µM) | 32 (≈ 102 µM) | > 128 | 16 (≈ 51.1 µM) | 1 (≈ 3.2 µM) | 16 (≈ 51.1 µM) | – | – | – | –
O=C1CCSc2ccc(F)cc21 | 64 (≈ 351 µM) | 16 (≈ 87.8 µM) | 64 (≈ 351 µM) | 8 (≈ 43.9 µM) | 64 (≈ 351 µM) | 32 (≈ 176 µM) | – | – | – | –
CN1CCN(CC2=C(Cl)c3cc(Br)ccc3SC2)CC1 | 64 (≈ 171 µM) | 16 (≈ 42.8 µM) | > 128 | 8 (≈ 21.4 µM) | 8 (≈ 21.4 µM) | 16 (≈ 42.8 µM) | – | – | – | –
CC(C)NCC1=C(Cl)c2cc(Cl)ccc2SC1 | 32 (≈ 111 µM) | 32 (≈ 111 µM) | 64 (≈ 222 µM) | 16 (≈ 55.5 µM) | 0.5 (≈ 1.73 µM) | 32 (≈ 111 µM) | – | – | – | –
Fc1ccc2c(c1)C(Cl)=C(CN1CCCCC1)CS2 | 16 (≈ 53.7 µM) | 16 (≈ 53.7 µM) | > 128 | 8 (≈ 26.9 µM) | 2 (≈ 6.72 µM) | 2 (≈ 6.72 µM) | – | – | – | –
CC(C)N(CC1=C(Cl)c2cc(F)ccc2SC1)C(C)C | 64 (≈ 204 µM) | 2 (≈ 6.37 µM) | > 128 | 4 (≈ 12.7 µM) | 4 (≈ 12.7 µM) | 4 (≈ 12.7 µM) | – | – | – | –
ClC1=C(Cn2cncn2)CSc2ccc(Br)cc21 | > 128 | > 128 | > 128 | 64 (≈ 187 µM) | 8 (≈ 23.3 µM) | > 128 | – | – | – | –
Cc1ccc2c(c1)C(Cl)=C(CN1CCN(C)CC1)CS2 | 64 (≈ 207 µM) | 8 (≈ 25.9 µM) | > 128 | 8 (≈ 25.9 µM) | 32 (≈ 104 µM) | 32 (≈ 104 µM) | – | – | – | –
ClC1=C(CN2CCCCC2)CSc2ccc(Br)cc21 | 64 (≈ 178 µM) | 128 (≈ 357 µM) | > 128 | 8 (≈ 22.3 µM) | 4 (≈ 11.2 µM) | 32 (≈ 89.2 µM) | – | – | – | –

Compound | MIC (Candida albicans [1]) [µg/mL] | MIC (Candida tropicalis) [µg/mL] | MIC (Aspergillus fumigatus) [µg/mL] | MIC (Candida albicans [2]) [µg/mL] | MIC (Cryptococcus neoformans) [µg/mL] | MIC (Candida albicans [3]) [µg/mL] | IC50 (HT-29) [µg/mL] | IC50 (HepG2) [µg/mL] | IC50 (H9c2) [µg/mL] | IC50 (A549) [µg/mL]
Cc1ccc2c(c1)C(=O)CCS2 | 64 (≈ 359 µM) | 4 (≈ 22.4 µM) | > 128 | 8 (≈ 44.9 µM) | 32 (≈ 180 µM) | 16 (≈ 89.8 µM) | – | – | – | –
O=CC1=C(Cl)c2cc(F)ccc2SC1 | 64 (≈ 280 µM) | 16 (≈ 70 µM) | > 128 | 64 (≈ 280 µM) | 32 (≈ 140 µM) | 64 (≈ 280 µM) | – | – | – | –
Fc1ccc2c(c1)C(Cl)=C(CN1CCCC1)CS2 | 64 (≈ 226 µM) | 16 (≈ 56.4 µM) | > 128 | 8 (≈ 28.2 µM) | 4 (≈ 14.1 µM) | 8 (≈ 28.2 µM) | – | – | – | –
Cc1ccc2c(c1)C(Cl)=C(C=O)CS2 | 64 (≈ 285 µM) | 64 (≈ 285 µM) | > 128 | 16 (≈ 71.2 µM) | 64 (≈ 285 µM) | 32 (≈ 142 µM) | – | – | – | –
Fc1ccc2c(c1)C(Cl)=C(Cn1ccnc1)CS2 | 64 (≈ 228 µM) | 8 (≈ 28.5 µM) | > 128 | 4 (≈ 14.2 µM) | 32 (≈ 114 µM) | 16 (≈ 57 µM) | – | – | – | –
CC(C)NCC1=C(Cl)c2cc(Br)ccc2SC1 | 16 (≈ 48.1 µM) | > 128 | > 128 | 4 (≈ 12 µM) | 4 (≈ 12 µM) | 8 (≈ 24 µM) | – | – | – | –
CCN(CC)CC1=C(Cl)c2cc(C)ccc2SC1 | 64 (≈ 227 µM) | 64 (≈ 227 µM) | > 128 | 32 (≈ 114 µM) | 8 (≈ 28.4 µM) | 32 (≈ 114 µM) | – | – | – | –
CC(C)N(CC1=C(Cl)c2cc(Cl)ccc2SC1)C(C)C | 64 (≈ 194 µM) | 64 (≈ 194 µM) | > 128 | 4 (≈ 12.1 µM) | 64 (≈ 194 µM) | 4 (≈ 12.1 µM) | – | – | – | –
ClC1=C(CN2CCCC2)CSc2ccc(Cl)cc21 | > 128 | 4 (≈ 13.3 µM) | > 128 | 1 (≈ 3.33 µM) | 4 (≈ 13.3 µM) | 32 (≈ 107 µM) | – | – | – | –
CCN(CC)CC1=C(Cl)c2cc(F)ccc2SC1 | 64 (≈ 224 µM) | 2 (≈ 7 µM) | > 128 | 8 (≈ 28 µM) | 2 (≈ 7 µM) | 8 (≈ 28 µM) | – | – | – | –
Cc1ccc2c(c1)C(Cl)=C(CN1CCCCC1)CS2 | 128 (≈ 436 µM) | 64 (≈ 218 µM) | > 128 | 16 (≈ 54.4 µM) | 16 (≈ 54.4 µM) | 32 (≈ 109 µM) | – | – | – | –
CC(C)NCC1=C(Cl)c2cc(F)ccc2SC1 | 64 (≈ 235 µM) | 2 (≈ 7.36 µM) | 64 (≈ 235 µM) | 2 (≈ 7.36 µM) | 4 (≈ 14.7 µM) | 8 (≈ 29.4 µM) | – | – | – | –
ClC1=C(Cn2ccnc2)CSc2ccc(Br)cc21 | > 128 | > 128 | > 128 | 16 (≈ 46.8 µM) | 8 (≈ 23.4 µM) | 64 (≈ 187 µM) | – | – | – | –
ClC1=C(Cn2cncn2)CSc2ccc(Cl)cc21 | 32 (≈ 107 µM) | 32 (≈ 107 µM) | > 128 | 8 (≈ 26.8 µM) | 4 (≈ 13.4 µM) | 16 (≈ 53.7 µM) | – | – | – | –
CN1CCN(CC2=C(Cl)c3cc(Cl)ccc3SC2)CC1 | 64 (≈ 194 µM) | 64 (≈ 194 µM) | > 128 | 16 (≈ 48.6 µM) | 4 (≈ 12.1 µM) | 32 (≈ 97.2 µM) | – | – | – | –
O=C1CCSc2ccc(Br)cc21 | 64 (≈ 263 µM) | 16 (≈ 65.8 µM) | > 128 | 8 (≈ 32.9 µM) | 64 (≈ 263 µM) | 32 (≈ 132 µM) | – | – | – | –
